These results are taken from ChEMBL document CHEMBL1275377, “Structure-based design, synthesis, and structure-activity relationship studies of HIV-1 protease inhibitors incorporating phenyloxazolidinones” (J Med Chem, 2010).

Each structure is given as a SMILES string.

One test has as its target Protease (Human immunodeficiency virus 1, UniProt Q9YQ12). In words: Inhibition of wild type HIV1 protease by FRET.
In test [1] the test system is Human immunodeficiency virus 1. In words: Antiviral activity against multidrug resistant Human immunodeficiency virus 1 harboring protease M46I, I54V, V82A and L90M mutant. The format is functional, organism-based. The method, boiled down: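 Drug susceptibility assay run by an outside contract lab. Panel: patient-derived wild-type HIV-1 clades A, B and C; MDR1 carrying protease M46I, I54V, V82A, L90M; MDR control MDRC4; and an NL4-3-derived clade B wild-type control (CNDO). The PR/RT regions of these strains were sequenced and deposited.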

Test [2] has as its system Human immunodeficiency virus 1. Description: Antiviral activity against wild type Human immunodeficiency virus 1. The class given is functional, organism-based.
Test [3] deals with Human immunodeficiency virus 1. In words: Antiviral activity against multidrug resistant Human immunodeficiency virus 1 MDRC4. The format is functional, organism-based.
Test [4] deals with Human immunodeficiency virus 1. Description: Antiviral activity against Human immunodeficiency virus 1 clade B isolated from HIV-AIDS patient. The format is functional, organism-based.
For test [5], the system named is Human immunodeficiency virus 1. Description: Antiviral activity against Human immunodeficiency virus 1 clade A isolated from HIV-AIDS patient. The class given is functional, organism-based.
In test [6] the test system is Human immunodeficiency virus 1. In words: Antiviral activity against Human immunodeficiency virus 1 clade C isolated from HIV-AIDS patient. The class given is functional, organism-based.

Sequence of Protease (Q9YQ12 whole entry): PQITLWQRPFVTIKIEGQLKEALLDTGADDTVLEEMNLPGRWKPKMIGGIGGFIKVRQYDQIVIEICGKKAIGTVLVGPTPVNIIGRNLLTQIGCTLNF

Broadly, the Ki is the equilibrium dissociation constant of an inhibitor or competing ligand from its target. Low readings indicate tighter binding, high ones weaker binding. Compound `CC(=O)c1ccc(N2C[C@@H](C(=O)N[C@@H](Cc3ccccc3)[C@H](O)CN(CC(C)C)S(=O)(=O)c3ccc(CO)cc3)OC2=O)cc1` showed a Ki at Protease of 0.317 nM.
Same read-out and setting: for `CC(C)CN(C[C@@H](O)[C@H](Cc1ccccc1)NC(=O)[C@@H]1CN(c2ccccc2)C(=O)O1)S(=O)(=O)c1ccc(CO)cc1` the value was 0.252 nM.
As usually defined, the EC50 is the midpoint of the concentration-response curve. As for `CC(C)CN(C[C@@H](O)[C@H](Cc1ccccc1)NC(=O)[C@@H]1CN(c2cccc(S(C)(=O)=O)c2)C(=O)O1)S(=O)(=O)c1ccc2ncsc2c1`, the EC50 in test [1] was 9.4 nM; in test [2], 5 nM; in test [3] it was 10.5 nM; in test [4] it was 3.5 nM; in test [5], 4.1 nM; in test [6] it was 5.7 nM.
Take `CC(C)CN(C[C@@H](O)[C@H](Cc1ccccc1)NC(=O)[C@@H]1CN(c2cccc(C(F)(F)F)c2)C(=O)O1)S(=O)(=O)c1ccc2ncsc2c1`: the EC50 was 57.6 nM in test [1]; 13.5 nM in test [2]; 53.4 nM in test [3]; 9.9 nM in test [4]; 16.1 nM in test [5]; 32.5 nM in test [6].
Regarding `CC(=O)Nc1cccc(N2C[C@@H](C(=O)N[C@@H](Cc3ccccc3)[C@H](O)CN(CC(C)C)S(=O)(=O)c3ccc4ncsc4c3)OC2=O)c1`, the EC50 in test [1] was 25.4 nM; in test [2], 5.8 nM; in test [3] it was 29.5 nM; in test [4], 7.7 nM; in test [5], 10.1 nM; in test [6] it was 9.5 nM.
In the case of `CC(C)CN(C[C@@H](O)[C@H](Cc1ccccc1)NC(=O)[C@@H]1CN(c2ccc(F)cc2F)C(=O)O1)S(=O)(=O)c1ccc(N)cc1`, affinity on Protease was put at a Ki of 0.385 nM.
`COc1ccc(S(=O)(=O)N(CC(C)C)C[C@@H](O)[C@H](Cc2ccccc2)NC(=O)[C@@H]2CN(c3cccc(N)c3)C(=O)O2)cc1`: the EC50 in test [1] came out at 19 nM; in test [2], 4 nM; in test [3], 36.4 nM; in test [4], 3 nM; in test [5], 8.5 nM; in test [6] it was 9.4 nM.
Turning to `CC(C)CN(C[C@@H](O)[C@H](Cc1ccccc1)NC(=O)[C@@H]1CN(c2ccc(F)cc2)C(=O)O1)S(=O)(=O)c1ccc(N)cc1`, the affinity at Protease, expressed as Ki, was 0.448 nM.
Still for that read-out and setting: for `CC(C)CN(C[C@@H](O)[C@H](Cc1ccccc1)NC(=O)[C@@H]1CN(c2ccc(F)cc2F)C(=O)O1)S(=O)(=O)c1ccc2c(c1)OCO2` the value was 0.347 nM.
On to `COC(=O)Nc1cccc(N2C[C@@H](C(=O)N[C@@H](Cc3ccccc3)[C@H](O)CN(CC(C)C)S(=O)(=O)c3ccc4ncsc4c3)OC2=O)c1`, for which the half-maximal effective concentration (EC50) was determined as 10.8 nM in test [1]; 1.2 nM in test [2]; 13 nM in test [3]; 1.6 nM in test [4]; 2.4 nM in test [5]; 3 nM in test [6].
For the compound `CC(C)CN(C[C@@H](O)[C@H](Cc1ccccc1)NC(=O)[C@@H]1CN(c2cccc(N)c2)C(=O)O1)S(=O)(=O)c1ccc2c(c1)OCO2`, the EC50 in test [1] was 27.9 nM; in test [2], 7.1 nM; in test [3], 35.4 nM; in test [4] it was 2.8 nM; in test [5], 6.1 nM; in test [6], 12.3 nM.
`COc1ccc(S(=O)(=O)N(CC(C)C)C[C@@H](O)[C@H](Cc2ccccc2)NC(=O)[C@@H]2CN(c3ccccc3)C(=O)O2)cc1`: the affinity at Protease, expressed as Ki, was 0.1 nM. That is a sub-nanomolar value.
In the case of `CC(C)CN(C[C@@H](O)[C@H](Cc1ccccc1)NC(=O)O[C@H]1CO[C@H]2OCC[C@H]21)S(=O)(=O)c1ccc(N)cc1`, the EC50 turned out to be 0.5 nM in test [1]; 0.4 nM in test [2]; 0.4 nM in test [4]; 0.6 nM in test [5]; 0.4 nM in test [6].
In the case of `CC(C)CN(C[C@@H](O)[C@H](Cc1ccccc1)NC(=O)[C@@H]1CN(c2cccc([N+](=O)[O-])c2)C(=O)O1)S(=O)(=O)c1ccc2ncsc2c1`, the EC50 was found to be 33.8 nM in test [1]; 7.3 nM in test [2]; 37.7 nM in test [3]; 5.7 nM in test [4]; 11.5 nM in test [5]; 16.3 nM in test [6].
With `CC(C)CN(C[C@@H](O)[C@H](Cc1ccccc1)NC(=O)[C@@H]1CN(c2ccc(F)c(F)c2)C(=O)O1)S(=O)(=O)c1ccc(CO)cc1`, the inhibitory constant (Ki) on Protease is 0.33 nM.
`CC(=O)c1cccc(N2C[C@@H](C(=O)N[C@@H](Cc3ccccc3)[C@H](O)CN(CC(C)C)S(=O)(=O)c3ccc4ncsc4c3)OC2=O)c1`: the 50% effective concentration (EC50) turned out to be 32.3 nM in test [1]; 6.5 nM in test [2]; 34.7 nM in test [3]; 4.2 nM in test [4]; 9.7 nM in test [5]; 10.1 nM in test [6].
On to `CC(C)CN(C[C@@H](O)[C@H](Cc1ccccc1)NC(=O)[C@@H]1CN(c2ccccc2)C(=O)O1)S(=O)(=O)c1ccc2ncsc2c1`, for which the EC50 in test [1] came out at 113 nM; in test [2], 21.5 nM; in test [3], 123 nM; in test [4] it was 14.1 nM; in test [5], 29.8 nM; in test [6], 40.9 nM.
As for `CC(=O)Nc1cccc(N2C[C@@H](C(=O)N[C@@H](Cc3ccccc3)[C@H](O)CN(CC(C)C)S(=O)(=O)c3ccc4c(c3)OCO4)OC2=O)c1`, the EC50 amounted to 41.9 nM in test [1]; 10.9 nM in test [2]; 46.9 nM in test [3]; 6.3 nM in test [4]; 9 nM in test [5]; 21.1 nM in test [6].
At Protease, `CC(C)CN(C[C@@H](O)[C@H](Cc1ccccc1)NC(=O)[C@@H]1CN(c2ccc(F)cc2F)C(=O)O1)S(=O)(=O)c1ccc(CO)cc1` gave a Ki of 0.212 nM.
For `CC(C)CN(C[C@@H](O)[C@H](Cc1ccccc1)NC(=O)[C@@H]1CN(c2ccccc2)C(=O)O1)S(=O)(=O)c1ccc(N)cc1`, the Ki at Protease was determined as 0.53 nM.
Consider `CC(C)CN(C[C@@H](O)[C@H](Cc1ccccc1)NC(=O)[C@@H]1CN(c2cccc(F)c2)C(=O)O1)S(=O)(=O)c1ccc(CO)cc1`, for which, on Protease, the Ki was 0.319 nM.
For `COc1ccc(S(=O)(=O)N(CC(C)C)C[C@@H](O)[C@H](Cc2ccccc2)NC(=O)[C@@H]2CN(c3cccc(S(C)(=O)=O)c3)C(=O)O2)cc1`, the 50% effective concentration (EC50) in test [1] turned out to be 14.4 nM; in test [2], 5.5 nM; in test [3], 18.6 nM; in test [4] it was 4.7 nM; in test [5], 7.3 nM; in test [6], 9.6 nM.
At Protease, `CC(=O)c1cccc(N2C[C@@H](C(=O)N[C@@H](Cc3ccccc3)[C@H](O)CN(CC(C)C)S(=O)(=O)c3ccc(CO)cc3)OC2=O)c1` showed an inhibition constant (Ki) of 0.236 nM.
As for `CC(C)CN(C[C@@H](O)[C@H](Cc1ccccc1)NC(=O)[C@@H]1CN(c2cccc(OC(F)(F)F)c2)C(=O)O1)S(=O)(=O)c1ccc2ncsc2c1`, the EC50 in test [1] turned out to be 104 nM; in test [2] it was 22.1 nM; in test [3], 111 nM; in test [4], 12.7 nM; in test [5] it was 32.5 nM; in test [6], 57.8 nM.
Consider `CC(C)CN(C[C@@H](O)[C@H](Cc1ccccc1)NC(=O)[C@@H]1CN(c2cccc(S(C)(=O)=O)c2)C(=O)O1)S(=O)(=O)c1ccc2c(c1)OCO2`, for which the EC50 came to 13.6 nM in test [1]; 4 nM in test [2]; 12.1 nM in test [3]; 3.5 nM in test [4]; 7.8 nM in test [5]; 7.6 nM in test [6].
On to `CC(C)CN(C[C@@H](O)[C@H](Cc1ccccc1)NC(=O)[C@@H]1CN(c2cccc(N)c2)C(=O)O1)S(=O)(=O)c1ccc2ncsc2c1`, for which the EC50 worked out at 11.9 nM in test [1]; 1.7 nM in test [2]; 14.6 nM in test [3]; 1.3 nM in test [4]; 2.6 nM in test [5]; 2.5 nM in test [6].
Turning to `CC(=O)c1cccc(N2C[C@@H](C(=O)N[C@@H](Cc3ccccc3)[C@H](O)CN(CC(C)C)S(=O)(=O)c3ccc4c(c3)OCO4)OC2=O)c1`, on Protease, the affinity, expressed as Ki, was 0.006 nM.
